Only some compounds are listed: those with a hit (about 9.6% of all), similar ones and a draw of the others.
BaF3 tox: parental Ba/F3 viability inhibition as JAK2V617F counter-screen; inhibition, % at 5.6 µM; hit rate 1.1% among 220,000; CellTiter-Glo ATP luminescence;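 active = inhibition above a per-campaign cutoff, the mean inhibition of all tested compounds plus 3 SD, cut at about 27% in these data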
Lmaj promast: inhibitors of Leishmania major promastigote growth | hit rate 9% among 200,000 | Leishmania major promastigotes, resazurin fluorescence viability | inhibition, % at 10 µM | AID 1063; in the data active = inhibition above about 50%;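 also: promastigotes grown with compound for 44 hours at 28 °C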
Ba/F3 V617F tox: reduce viability of Ba/F3 cells dependent on JAK2V617F; inhibition, % at 5.6 µM; Ba/F3 EpoR-JAK2V617F viability, ATP luminescence; AID 1446; hit rate 1.1% among 220,000;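 active = inhibition above the campaign mean plus 3 SD over all tested compounds, cut at about 24% in these data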;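 also: cytokine-independent growth of Ba/F3 cells driven by EpoR plus mutant JAK2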
b-catenin transl: beta-catenin nuclear translocation modulation; hit rate 0.3% among 190,000; HeLa beta-catenin nuclear translocation, immunofluorescence imaging; nuclear translocation activity, % at 5 µM;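 active = nuclear translocation activity above 50% at 5 µM, with a well cell count of 50 or more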;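 also: per-cell ratio of nuclear to cytoplasmic median beta-catenin stain intensity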
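Technique: fluorescence imaging of beta-catenin antibody stain plus DAPI / Material: human HeLa cell line / Incubation: compound treatment 24 h, 37°C, 5% CO2 / Read-out basis: % activation of per-cell nuclear versus cytoplasmic median beta-catenin signal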
MT stabilizer: stabilizes microtubules in HeLa cells; HeLa tubulin immunostaining HCS, 24 h; share of cells brighter than vehicle mean+2SD; % tubulin-high responders, % at 10 µM; hit rate 0.83% among 200,000; AID 2205;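 active = plate Z-score above 3 for both tubulin-high and condensed-nucleus cell shares, with cell loss under 80%, at 10 µM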;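 also: anti alpha tubulin signal scored within the nucleus-defined area of each cell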
APP transl inh: APP translation inhibition | hit rate 0.82% among 190,000 | SH-SY5Y APP 5'UTR-luciferase reporter, luminescence | inhibition, % at 2 µM;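 active = inhibition above a set limit, derived from the sample mean plus 3 SD, cut at about 45% in these data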
Each line names hits and unclear results; the compound was inactive in the other large screens.

O=C(O)CSc1nc(-c2ccccc2)c(-c2ccccc2)[nH]1	none (no result: Lmaj promast, MT stabilizer, APP transl inh)
CN(C)CCNC(=O)/C(=C/c1ccc(-c2ccc(Cl)cc2)o1)NC(=O)c1ccccc1	Lmaj promast 100.2
CCOC(=O)c1c(-c2ccc(C)o2)csc1NC(=S)NC(=O)c1cccs1	Lmaj promast 75
CCC(C)(C)n1nnnc1C(c1ccccc1)N1CCc2ccccc2C1 (centres undefined)	Lmaj promast 77
O=C(NC1CCCCC1)C(c1cccnc1)N(C(=O)CCl)c1ccccc1Cl (centres undefined)	Lmaj promast 68
OCC1(Cc2cccc(Cl)c2)CCCN(Cc2sc(N3CCCC3)nc2Cl)C1 (centres undefined)	none
O=C(O)[C@H](Cc1ccccc1)NC(=O)N1CCOCC1	Lmaj promast 70
CN(C(=O)CC1C(=O)NCCN1Cc1ccc(F)c(F)c1)C1CCOCC1 (centres undefined)	none
COc1ccc2[nH]c(=O)c(CN(Cc3cccnc3)C(=O)Nc3ccccc3)cc2c1	none
COc1ccccc1NC(=S)N(Cc1ccc(C)cc1)Cc1cccnc1	none
CC(CC(=O)N1CCN(c2ccc(C(F)(F)F)cn2)CC1)n1ccnc1 (centres undefined)	none
CN(CCCOc1ccccc1Br)Cc1ccccc1	none
CCn1nnnc1NC(=O)c1cc(Cl)c(OC)c(Cl)c1	none
O=C(c1ccc(OC2CCN(Cc3ccccn3)CC2)cc1)N1CCCCO1	Lmaj promast 67
CCOC(=O)c1c(-c2ccccc2)csc1NC(=S)NC	Lmaj promast 62 (no result: b-catenin transl)
Cc1nc2ccc(-c3nc4ccccc4o3)cc2[nH]1	Lmaj promast 72
COC(=O)c1cn(-c2ccc(Cl)cc2)c(=O)c2ccccc12	Lmaj promast 57.8
O=C(Cn1nc(-c2ccccc2)ccc1=O)Nc1cccc(NC(=O)c2ccccn2)c1	none
CSc1nc(C)c(CCO)c(=O)[nH]1	none
CCCOc1ccc(/C=N/Nc2ccccc2[N+](=O)[O-])c(O)c1	none
Cc1ccc(NC(=O)COc2ccccc2CNC(C)(C)CC(C)(C)C)cc1	Lmaj promast 100.4
CCOC(=O)Nc1c2ccccc2nc2ccccc12	none (no result: Lmaj promast, MT stabilizer, APP transl inh)
COC(=O)CN(c1cc([N+](=O)[O-])ccc1OC)S(C)(=O)=O	none
CC(C)C(=O)NC(=S)Nc1c(Cl)ccc2nsnc12	none (no result: Lmaj promast, MT stabilizer, APP transl inh)
Cc1ccc(CN=c2c([N+](=O)[O-])nn(-c3ccc4c(c3)OCCO4)n2O)cc1	Lmaj promast 98
COC(=O)Cn1ncc(N2C3CC(CC(C)(C)C3)C2C)c(Cl)c1=O (centres undefined)	Lmaj promast 81 (no result: b-catenin transl)
Cc1onc(-c2ccccc2Cl)c1C(=O)N1CCN(c2nc3ccccc3s2)CC1	Lmaj promast 51
O=C(CCN1CCOCC1)NNC(=S)NC(=O)c1ccc(Br)cc1	none
O=C(CCc1ccc(S(=O)(=O)NC2CCCCC2)cc1)NCc1cccnc1	none
COc1cc(/C=N/NC(=O)CSc2nc3ccccc3n2C)cc(OC)c1OC	none
CCOC(=O)C1(CCCc2ccccc2)CCN(C(=O)Cn2nc(C)nc2C)CC1	none (no result: Lmaj promast, MT stabilizer, APP transl inh)
Cn1c(C(=O)NC2CCCCC2)cc2sccc21	none
Cn1c(SCC(=O)Nc2cc(S(=O)(=O)N3CCOCC3)ccc2N2CCOCC2)nnc1-c1ccncc1	none
O=C(/C=C/c1ccco1)Nc1ccccn1	BaF3 tox 56, Ba/F3 V617F tox 63
Cc1ccc2cn[nH]c2c1N	none
COc1ccc(-c2onc3ccc(Br)cc23)cc1	none
CCN(CC)S(=O)(=O)c1ccc(C(=O)N(c2ccc(C)cc2)C2C=CS(=O)(=O)C2)cc1 (centres undefined)	none
Cn1c(=O)oc2cc(S(=O)(=O)NCCC(=O)N3CCc4ccccc43)ccc21	none
CN(C)c1ccc(-c2nnc(SCC3CCCO3)n2C)cc1 (centres undefined)	none
COc1ccccc1-c1nnc(NC(=O)c2ccc3c(c2)OCO3)s1	APP transl inh 46.1
CCOC(=O)c1ccc(N/C=C/C(=O)C(C)(C)C)cc1	none
COc1ccc(CCNC(=S)N2CCC(C(=O)c3ccc(F)cc3)CC2)cc1OC	APP transl inh 48
Cc1ccc(N2NC3(CCN(C(N)=O)CC3)NC2=O)cc1	none
CCC(Oc1ccccc1)C(=O)Nc1ccc(-c2nnc(-c3ccco3)o2)cc1 (centres undefined)	Lmaj promast 94
COc1ccccc1-c1cc2nc(C)c(CCC(=O)NC(C)CCc3ccco3)c(C)n2n1 (centres undefined)	Lmaj promast 97.9 (no result: b-catenin transl)
CCC(c1nnnn1C1CCCC1)N1CCN(Cc2ccccc2)CC1 (centres undefined)	Lmaj promast 81.1
CCN(CC)c1c([N+](=O)[O-])c(=O)n(C)c2ccccc12	none
O=C(NC1CCCCC1)C(c1cccnc1)N(C(=O)CCl)c1ccc(F)cc1 (centres undefined)	Lmaj promast 78 (no result: APP transl inh)
COC(=O)c1sc2nc(CN3CCN(c4ccc(OC)cc4)CC3)[nH]c(=O)c2c1C	none
O=C1N/C(=C/c2ccc(N3CCOCC3)o2)C(=O)N1c1ccccc1	APP transl inh 54
COc1ccc(/C=C/c2nc3ccccc3n2C)cc1	BaF3 tox 31, Lmaj promast 85, Ba/F3 V617F tox 26
CC1CCc2cc(F)ccc2N1C(=O)CCl (centres undefined)	Lmaj promast 75
Cc1ccc(-c2cnc(SCC(=O)N3CCCc4ccccc43)n2C)cc1	none
CCOC(=O)c1nnn(CC(=O)N2N=C(c3cccc4ccccc34)CC2c2ccccc2)c1C(=O)OCC (centres undefined)	Lmaj promast 52
Clc1cc(Br)ccc1OCCN1CCOCC1	Lmaj promast 93 (no result: b-catenin transl)
O=C(Nc1ccccc1)C1=C(O)CC(c2ccc(Cl)cc2)N2CCN=C12 (centres undefined)	Lmaj promast 92
Cc1ccccc1-n1cnc2c(sc3nc(N4CCOCC4)c4c(c32)CCCC4)c1=O	none (no result: Lmaj promast, MT stabilizer, APP transl inh)
CCOc1cccc(OCCNC2CCCC2)c1	Lmaj promast 80
O=C(Cn1cc2c(n1)CCCCC2)NC1CCN(Cc2ccccc2)CC1	Lmaj promast 83 (no result: BaF3 tox, Ba/F3 V617F tox, b-catenin transl)
COc1cc(C(=O)O/N=C2\CCCc3c2ccc(OC)c3[N+](=O)[O-])cc(OC)c1OC	none
COC(=O)c1c(NC(=O)c2nc3ccccc3s2)sc2c1CC(C)(C)NC2(C)C	Lmaj promast 87
COc1ccc(S(=O)(=O)Nc2ccccc2C(=O)NCc2ccco2)cc1	none
CN1C(=S)SC(C)(C)C1N(O)C(=O)Nc1ccc(Cl)cc1 (centres undefined)	none

Compound activity from PubChem.
